Test results from ChEMBL document CHEMBL1132160, “Structure-antiviral activity relationship in the series of pyrimidine and purine N-[2-(2-phosphonomethoxy)ethyl] nucleotide analogues. 1. Derivatives substituted at the carbon atoms of the base” (J Med Chem, 1999).
In brackets after ≈: the same amount, converted by molar mass.

Experiments:
Human alphaherpesvirus 1 [1] = experiment: Inhibitory activity against herpes simplex virus type 1 (HSV-1) McIntyre strain; type: functional, organism-based
Method in brief: (§1)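 Confluent E6SM cell cultures were inoculated with 100 CCID50 of virus and allowed 1 h for adsorption. Residual virus was then removed, and the cells were incubated with test compound at 400, 200, 100, ... μg/mL. Viral cytopathicity was scored once it reached completion in untreated infected controls.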

Human alphaherpesvirus 1 [2] = experiment: Inhibitory activity against herpes simplex virus type 1 (HSV-1) KOS strain; type: functional, organism-based; method in brief: as §1
[3] = Inhibitory activity against murine sarcoma virus induced transformation of murine C3H/3T3 embryo fibroblasts; type: functional, Mus musculus
Method in brief: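 Murine C3H/3T3 embryo fibroblasts were seeded at 5 × 10⁵ cells/mL. After 24 h they were infected with 80 focus-forming units of MSV for 90–120 min at 37 °C. The medium was then replaced with fresh medium containing various compound concentrations, and transformation was examined microscopically after 6 days.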

Human alphaherpesvirus 2 [4] = experiment: Inhibitory activity against herpes simplex virus type 2 (HSV-2) Lyons strain; type: functional, organism-based; method in brief: as §1
Human alphaherpesvirus 2 [5] = experiment: Inhibitory activity against herpes simplex virus type 2 (HSV-2) G strain; type: functional, organism-based; method in brief: as §1
Cytomegalovirus [6] = experiment: Inhibitory activity against cytomegalovirus (CMV) AD 169 strain; type: functional, organism-based; settings: Human betaherpesvirus 5
Method in brief: (§2)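 HEL cell cultures, grown to confluence, received 100 CCID50 of virus. After 1 h adsorption, the inoculum was removed and the cultures were incubated with serial concentrations of compound (400, 200, 100, ... μg/mL).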

Cytomegalovirus [7] = experiment: Inhibitory activity against cytomegalovirus (CMV) Davis strain; type: functional, organism-based; settings: Human betaherpesvirus 5; method in brief: as §2
Human alphaherpesvirus 1 [8] = experiment: Inhibition of herpes simplex virus type 1 (HSV-1) F strain; type: functional, organism-based; method in brief: as §1
[9] = test system: Human immunodeficiency virus 1; experiment: Inhibition of human immunodeficiency virus type 1 (HIV-1) induced cytopathogenicity in CEM cells; type: functional, organism-based; settings: Human immunodeficiency virus 1, CCRF-CEM
Method in brief: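 CEM cells (~3 × 10⁵ cells/mL) were infected with 100 CCID50 of HIV-1 (IIIB)/mL and plated with dilutions of compound. After 4 days at 37 °C, giant cell formation was assessed microscopically.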

Vaccinia virus = experiment: Inhibitory activity against vaccinia virus (VV); type: functional, organism-based; settings: Orthopoxvirus vaccinia
Method in brief: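 Confluent E6SM cell cultures were inoculated with 100 CCID50 of virus and left for 1 h adsorption, then residual virus was removed. Cultures were incubated with test compound at serial concentrations (400, 200, 100, ... μg/mL). Virus-induced cytopathicity was scored once it reached completion in untreated infected control cultures.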

[10] = Inhibitory activity against herpes simplex virus type 2 (HSV-2) 196 strain; type: functional; method in brief: as §1
[11] = test system: Human immunodeficiency virus 2; experiment: Inhibition of human immunodeficiency virus type 2 (HIV-2) induced cytopathogenicity in CEM cells; type: functional, organism-based; settings: Human immunodeficiency virus 2, CCRF-CEM

SMILES | EC50 (Human alphaherpesvirus 1 [1]) [µg/mL] | EC50 (Human alphaherpesvirus 1 [2]) [µg/mL] | EC50 [3] [µg/mL] | EC50 (Human alphaherpesvirus 2 [4]) [µg/mL] | EC50 (Human alphaherpesvirus 2 [5]) [µg/mL] | EC50 (Cytomegalovirus [6]) [µg/mL] | EC50 (Cytomegalovirus [7]) [µg/mL] | EC50 (Human alphaherpesvirus 1 [8]) [µg/mL] | EC50 [9] [µg/mL] | EC50 (Vaccinia virus) [µg/mL] | EC50 [10] [µg/mL] | EC50 [11] [µg/mL]
NC1=NC2N=CC=NC2C(=O)N1CCOCP(=O)(O)O (centres undefined) | 150 (≈ 495 µM) | 70 (≈ 231 µM) | 26.5 (≈ 87.4 µM) | 70 (≈ 231 µM) | 70 (≈ 231 µM) | > 50 | > 50 | 150 (≈ 495 µM) | > 100 | 200 (≈ 660 µM) | 150 (≈ 495 µM) | > 100
CC(C)CCCCCOP(=O)(COCCn1cnc2c(N)nc(N)nc21)OCCCCCC(C)C | – | > 16 | > 8 | – | > 16 | 0.86 (≈ 1.68 µM) | 0.8 (≈ 1.56 µM) | – | > 4 | > 16 | – | > 4
CC(C)CCCCCOP(=O)(COCCn1cnc2c(O)nc(N)nc21)OCCCCCC(C)C | – | > 80 | > 40 | – | > 80 | 1.2 (≈ 2.34 µM) | 1.1 (≈ 2.14 µM) | – | > 4 | > 80 | – | > 4
CC(C)CCCCCOP(=O)(COCCn1cnc2c(Cl)nc(N)nc21)OCCCCCC(C)C | – | > 16 | > 8 | – | > 16 | 0.86 (≈ 1.62 µM) | 1 (≈ 1.88 µM) | – | > 4 | > 16 | – | > 4
CC(C)OP(=O)(O)COCCn1cnc2c(N)nc(N)nc21 | – | 150 (≈ 454 µM) | > 200 | – | > 400 | > 50 | > 50 | – | > 100 | > 400 | – | > 100
Nc1cc(N)c2ncn(CCOCP(=O)(O)O)c2n1 | > 400 | 300 (≈ 1040 µM) | 142 (≈ 494 µM) | 300 (≈ 1040 µM) | 300 (≈ 1040 µM) | > 50 | > 50 | > 400 | > 100 | > 400 | > 400 | > 100
CC(C)CCCCCOP(=O)(COCCn1cnc2c(N)ncnc21)OCCCCCC(C)C | – | > 3.2 | – | – | 3.2 (≈ 6.43 µM) | 1 (≈ 2.01 µM) | 3 (≈ 6.03 µM) | – | > 4 | > 3.2 | – | > 4
Nc1nc(F)nc2c1ncn2CCOCP(=O)(O)O | – | 70 (≈ 240 µM) | 22.3 (≈ 76.6 µM) | – | 70 (≈ 240 µM) | > 50 | > 50 | – | > 100 | 150 (≈ 515 µM) | – | 40 (≈ 137 µM)
CC(C)OP(=O)(COCCn1c(Br)nc2c(N)nc(N)nc21)OC(C)C | > 400 | > 400 | > 40 | 300 (≈ 665 µM) | > 400 | 25 (≈ 55.4 µM) | 20 (≈ 44.3 µM) | > 400 | > 100 | > 400 | > 400 | > 100
Nc1nc(O)c2nc(Br)n(CCOCP(=O)(O)O)c2n1 | 240 (≈ 652 µM) | 240 (≈ 652 µM) | > 0.16 | > 400 | 240 (≈ 652 µM) | 43 (≈ 117 µM) | > 50 | 240 (≈ 652 µM) | > 100 | – | 240 (≈ 652 µM) | > 100
CC(C)OP(=O)(O)COCCn1cnc2c(N)ncnc21 | – | 200 (≈ 634 µM) | > 40 | – | 300 (≈ 952 µM) | > 50 | > 50 | – | > 100 | > 400 | – | > 100
CC(C)CCCCCOP(=O)(COCCn1cnc2nc(N)nc(Cl)c21)OCCCCCC(C)C | – | > 16 | > 8 | – | > 16 | 5 (≈ 9.4 µM) | > 5 | – | > 4 | > 16 | – | > 4
Nc1cccc2c1ncn2CCOCP(=O)(O)O | – | > 400 | > 200 | – | > 400 | > 50 | > 50 | – | > 100 | > 400 | – | > 100
CC(C)OP(=O)(O)COCCn1cnc2c(O)nc(N)nc21 | 0.64 (≈ 1.93 µM) | 5.7 (≈ 17.2 µM) | > 0.064 | 1.9 (≈ 5.74 µM) | 5.3 (≈ 16 µM) | 0.35 (≈ 1.06 µM) | 0.3 (≈ 0.906 µM) | 0.64 (≈ 1.93 µM) | > 20 | – | 1.9 (≈ 5.74 µM) | 11 (≈ 33.2 µM)
